Experimental data reported in ChEMBL document CHEMBL3272339, “Catechol O-methyltransferase. 7. Affinity labeling with the oxidation products of 6-aminodopamine” (J Med Chem, 1976).
Blank lines part the entries; values can stand above or below the compound they belong to. Active and inactive are the calls of the source. The calls are words filed in the database; no cut-off is given here.

How the values were obtained:
[1] = Chemical stability of the compound in seal ampules containing water under nitrogenous condition at 5 umol/ml measured up to 4 hrs; type: physicochemical; settings: buffer, 5000 µM
Summary of the method: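 Stock prepared fresh for each experiment at 5 μmol/ml in water in sealed ampules under nitrogen; aliquots withdrawn as needed and checked for signs of oxidation over up to 4 hr.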

[2] = target: T1, Catechol O-methyltransferase (Rattus norvegicus) (UniProt P22734); test: Inhibition of Sprague-Dawley rat liver COMT using 0.76 mM SAM as substrate assessed as residual activity under aerobic condition at 189 uM at 37 degC after 40 mins relative to control
T1 sequence (whole entry): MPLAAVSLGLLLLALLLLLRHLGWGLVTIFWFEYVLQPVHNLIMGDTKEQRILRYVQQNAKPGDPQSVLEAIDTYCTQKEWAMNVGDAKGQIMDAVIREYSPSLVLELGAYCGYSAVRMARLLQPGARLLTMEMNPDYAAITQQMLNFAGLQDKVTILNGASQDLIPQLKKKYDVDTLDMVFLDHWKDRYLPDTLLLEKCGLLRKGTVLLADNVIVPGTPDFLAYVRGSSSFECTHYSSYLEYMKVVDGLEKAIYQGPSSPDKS

[3] = target: T1, Catechol O-methyltransferase (Rattus norvegicus); test: Inhibition of Sprague-Dawley rat liver COMT at 0.25 mM preincubated for > 50 mins at 37 degC
[4] = target: T1, Catechol O-methyltransferase (Rattus norvegicus); test: Inhibition of Sprague-Dawley rat liver COMT using > 0.3 mM SAM as substrate at 0.19 mM at 37 degC after 40 mins
[5] = target: T1, Catechol O-methyltransferase (Rattus norvegicus); test: Irreversible inhibition of Sprague-Dawley rat liver COMT
[6] = target: T1, Catechol O-methyltransferase (Rattus norvegicus); test: Inhibition of Sprague-Dawley rat liver COMT using 10 mM DHA/0.4 mM SAM as substrate assessed as residual activity under aerobic condition at 189 uM at 37 degC after 40 mins relative to control
[7] = target: T1, Catechol O-methyltransferase (Rattus norvegicus); test: Inhibition of Sprague-Dawley rat liver COMT assessed as residual activity under aerobic condition at 189 uM at 37 degC after 40 mins in presence of catalase relative to control
Summary of the method: (§1)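 Partially purified rat liver COMT (male Sprague-Dawley, calcium phosphate stage, ~50-fold) preincubated at 37° with inhibitor (189 μM), MgCl2 1.38 mM, phosphate buffer pH 7.60. Additions: sodium metabisulfite 0.15 M or catalase 250 μg. Anaerobic runs in sealed ampules under nitrogen. Residual activity vs unpreincubated controls; duplicates.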

[8] = target: T1, Catechol O-methyltransferase (Rattus norvegicus); test: Inhibition of Sprague-Dawley rat liver COMT using 0.76 mM SAH as substrate assessed as residual activity under aerobic condition at 189 uM at 37 degC after 40 mins relative to control
[9] = target: T1, Catechol O-methyltransferase (Rattus norvegicus); test: Inhibition of Sprague-Dawley rat liver COMT using 10 mM DHA as substrate assessed as residual activity under aerobic condition at 189 uM at 37 degC after 40 mins relative to control
[10] = target: T1, Catechol O-methyltransferase (Rattus norvegicus); test: Inhibition of Sprague-Dawley rat liver COMT assessed as residual activity under anaerobic condition at 189 uM at 37 degC after 40 mins relative to control; summary of the method: as §1
[11] = target: T1, Catechol O-methyltransferase (Rattus norvegicus); test: Inhibition of Sprague-Dawley rat liver COMT assessed as residual activity under aerobic condition at 189 uM at 37 degC after 40 mins relative to control; summary of the method: as §1
[12] = target: T1, Catechol O-methyltransferase (Rattus norvegicus); test: Inhibition of Sprague-Dawley rat liver COMT using 2.5 mM DHA/0.4 mM SAM as substrate assessed as residual activity under aerobic condition at 189 uM at 37 degC after 40 mins relative to control
[13] = target: T1, Catechol O-methyltransferase (Rattus norvegicus); test: Inhibition of Sprague-Dawley rat liver COMT using > 0.3 mM SAH as substrate at 0.19 mM at 37 degC after 40 mins
[14] = target: T1, Catechol O-methyltransferase (Rattus norvegicus); test: Inhibition of Sprague-Dawley rat liver COMT using 10 mM DHA/0.4 mM SAH as substrate assessed as residual activity under aerobic condition at 189 uM at 37 degC after 40 mins relative to control
[15] = target: T1, Catechol O-methyltransferase (Rattus norvegicus); test: Inhibition of Sprague-Dawley rat liver COMT using 2.5 mM DHA as substrate assessed as residual activity under aerobic condition at 189 uM at 37 degC after 40 mins relative to control
[16] = target: T1, Catechol O-methyltransferase (Rattus norvegicus); test: Inhibition of Sprague-Dawley rat liver COMT assessed as residual activity under aerobic condition at 189 uM at 37 degC after 40 mins in presence of antioxidant sodium metabisulfite relative to control; summary of the method: as §1
[17] = target: T1, Catechol O-methyltransferase (Rattus norvegicus); test: Inhibition of Sprague-Dawley rat liver COMT
[18] = target: T1, Catechol O-methyltransferase (Rattus norvegicus); test: Inhibition of Sprague-Dawley rat liver COMT under anaerobic condition at 37 degC
[19] = target: T1, Catechol O-methyltransferase (Rattus norvegicus); test: Inhibition of Sprague-Dawley rat liver COMT under aerobic condition at 37 degC in presence of antioxidant sodium metabisulfite
[20] = target: T1, Catechol O-methyltransferase (Rattus norvegicus); test: Inhibition of Sprague-Dawley rat liver COMT under aerobic condition at 37 degC in presence of catalase
[21] = Chemical stability of the compound assessed as polymerization under aerobic condition by spectrophotometric analysis; type: physicochemical
[22] = target: T1, Catechol O-methyltransferase (Rattus norvegicus); test: Inhibition of Sprague-Dawley rat liver COMT under aerobic condition at 5 mM preincubated up to 90 mins followed by enzyme addition at 37 degC measured after 20 mins
Summary of the method: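 Inhibitor at 5.0 mM in phosphate buffer pH 7.60 was air-oxidised at 37° for various times. Aliquots then went into preincubation mixtures with purified rat liver COMT (final 64 μM) for 20 min at 37°. Residual activity was measured by the radiochemical assay with ¹⁴C-SAM and catechol substrate, with methylated products extracted into toluene–isoamyl alcohol and counted.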

[23] = target: T1, Catechol O-methyltransferase (Rattus norvegicus); test: Inhibition of Sprague-Dawley rat liver COMT at 16 to 64 uM preincubated > 50 mins at 37 degC
Summary of the method: (§2)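 COMT came from male Sprague–Dawley rat liver (180–200 g), purified about 50-fold through the calcium phosphate stage. Inhibitor (fresh aqueous stock under N₂) was preincubated with enzyme, MgCl₂ and phosphate buffer pH 7.60 at 37°. Timed aliquots were assayed for 5 min at 37° with ¹⁴C-SAM and 3,4-dihydroxybenzoate or DHA, stopped with HCl, and products extracted and counted. Residual activity was taken against unpreincubated controls, in duplicate.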

[24] = Half life of the compound assessed as cyclization to 6-hydroxy-2H-indol-5(3H)-one at 37 degC; type: physicochemical
[25] = target: T1, Catechol O-methyltransferase (Rattus norvegicus); test: Inhibition of Sprague-Dawley rat liver COMT at 0.25 to 1.25 mM preincubated for > 50 mins at 37 degC; summary of the method: as §2

SMILES: NCCc1cc(O)c(O)cc1N
Stability [1]: Stable
Activity [2]: 26%
inhibition [3]: Active
inhibition [4]: Active
inhibition [5]: Active
Activity [6]: 85%
Activity [7]: 1%
Activity [8]: 52%
Activity [9]: 17%
Activity [10]: 103%
Activity [11]: 2%
Activity [12]: 63%
inhibition [13]: Active
Activity [14]: 94%
Activity [15]: 10%
Activity [16]: 77%

SMILES: Br.CC(N)C(C)(C)c1cc(O)c(O)cc1N (centres undefined)
Stability [1]: Stable
inhibition [17]: Active
inhibition [18]: inactive
inhibition [19]: inactive

SMILES: Br.Br.CN(C)CCc1cc(O)c(O)cc1N
Stability [1]: Stable
inhibition [5]: Active
inhibition [18]: inactive
inhibition [20]: Active
inhibition [19]: inactive

SMILES: C[N+](C)(C)CCC1=CC(=O)C(O)=CC1=N.[Br-]
Stability [21]: Unstable

Next, values leading:

Stability [21]: Unstable
SMILES: Br.CN(C)CCC1=CC(=O)C(O)=CC1=N

inhibition [22]: inactive
Stability [1]: Stable
inhibition [5]: Active
inhibition [23]: inactive
inhibition [18]: inactive
inhibition [20]: Active
inhibition [19]: inactive
SMILES: Br.C[N+](C)(C)CCc1cc(O)c(O)cc1N.[Br-]

half-life [24]: 30 s
SMILES: N=C1C=C(O)C(=O)C=C1CCN

Stability [1]: Stable
inhibition [18]: inactive
inhibition [19]: inactive
inhibition [25]: Active
SMILES: Br.NCC1(c2cc(O)c(O)cc2N)CCCC1
